Hits are enriched below; roughly 12% of the tested compounds scored in any of these assays.
ABCG2 block: ABCG2 efflux pump inhibitors, primary screen, multiplex with ABCB1, IgMXP3 cells, flow cytometry; JC-1 efflux; 0.1% of 190,000 active; Broad substrate specificity ATP-binding cassette transporter ABCG2 (Homo sapiens), Q9UNQ0; inhibition, % at 6.6 µM;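 active means inhibition above 80%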
Target sequence (Q9UNQ0 whole entry, looked up): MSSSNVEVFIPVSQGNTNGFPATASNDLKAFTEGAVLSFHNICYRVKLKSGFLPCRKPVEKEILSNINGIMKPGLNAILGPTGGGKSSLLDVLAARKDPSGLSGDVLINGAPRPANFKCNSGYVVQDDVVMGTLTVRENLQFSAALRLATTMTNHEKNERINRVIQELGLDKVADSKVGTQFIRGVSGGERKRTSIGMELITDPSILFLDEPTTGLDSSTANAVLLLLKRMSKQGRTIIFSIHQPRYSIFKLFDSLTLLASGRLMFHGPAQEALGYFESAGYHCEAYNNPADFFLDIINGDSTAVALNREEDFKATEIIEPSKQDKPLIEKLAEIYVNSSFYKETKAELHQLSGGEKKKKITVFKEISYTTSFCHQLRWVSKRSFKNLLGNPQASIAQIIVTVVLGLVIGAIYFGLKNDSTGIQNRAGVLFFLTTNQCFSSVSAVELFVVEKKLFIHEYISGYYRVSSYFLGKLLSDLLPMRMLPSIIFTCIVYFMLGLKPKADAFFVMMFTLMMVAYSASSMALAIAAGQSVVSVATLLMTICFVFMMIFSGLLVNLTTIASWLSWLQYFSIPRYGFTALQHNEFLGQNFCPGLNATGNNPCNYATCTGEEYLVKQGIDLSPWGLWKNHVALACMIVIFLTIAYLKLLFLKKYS
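Times: 10 min at 25 °C | Test system: Two drug-resistant human cell lines, ABCG2 and ABCB1 | Quantity: 3 million cells/mL final, two lines in 1:1 ratio | Signal: Flow cytometry, 530 nm JC-1 signal | Dosing: Compound at 6.6 µM | Controls: Nicardipine and DMSO wells | Reagent: JC-1 as fluorescent efflux pump substrate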
ABCB1 block: ABCB1 efflux pump inhibitors, primary screen, cell-based, multiplex, flow cytometry, ABCG2 counter-screen; ATP-dependent translocase ABCB1 (Homo sapiens), P08183; inhibition, % at 6.6 µM; 0.067% of 190,000 active; AID 1326, 2008; CCRF-Adr cells, JC-1 efflux; in the data active means inhibition above about 40%;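 further: higher value means more JC-1 retained so stronger ABCB1 efflux block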
WT yeast gro inh: growth inhibition of WT strain, primary screen, mitochondrial fusion inhibitor project, WT and mutant strains, chemical genetic; inhibition, % at 10 µM; AID 1362, 2008; 2.1% of 190,000 active; mitochondrial fusion phenotypic screen; in the data active means inhibition above about 58%; tested in S. cerevisiae
RAM inhibit: inhibitors of the yeast RAM network, primary screen, dse1pr::URA3 reporter, 5-FOA selection; 1.8% of 190,000 active; S. cerevisiae dse1pr::URA3 reporter, 5-FOA growth OD615, 2 d; analog-sensitive cbk1-as2 kinase mutant strain; inhibition, % at 50 µM;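 active means inhibition above a set limit, 3 SD over mean compound inhibition, cut at about 8.4% in these data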;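 further: inhibition rescues growth on 5-FOA so higher OD means more RAM inhibition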
L major viab: Leishmania major promastigote growth inhibition, primary screen. AID 1063, 2008. inhibition, % at 10 µM. 9% of 200,000 active. Leishmania major promastigotes, resazurin fluorescence viability; in the data active means inhibition above about 50%;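 further: promastigotes grown with compound for 44 hours at 28 °C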
Numbers stand for hits.

How did Cc1cccc(CN2CCN(c3ccccn3)CC2)c1 do in these assays?
L major viab: inactive

What do the screens show for `CCOC(=O)C1(Cc2ccccc2)CCN(Cc2csc(C(C)=O)c2)CC1`?
ABCG2 block: inactive; ABCB1 block: inactive; WT yeast gro inh: inactive; RAM inhibit: inactive; L major viab: 86

Results for CN1CC(c2ccc(Cl)c(Cl)c2)[C@@]2(COc3ccccc3C2=O)[C@@]12C(=O)Nc1ccccc12 (some centres undefined) ?
ABCG2 block: inactive; ABCB1 block: inactive; WT yeast gro inh: inactive; RAM inhibit: inactive; L major viab: 80.7

How did COc1ccc(NC(=O)CCN2CCOCC2)c(OC)c1 do in these assays?
ABCG2 block: inactive; ABCB1 block: inactive; WT yeast gro inh: inactive; RAM inhibit: inactive; L major viab: inactive

What do the screens show for `CO/N=C/C=C1/N(C)c2ccccc2C1(C)C`?
ABCG2 block: inactive; ABCB1 block: inactive; WT yeast gro inh: inactive; RAM inhibit: inactive; L major viab: inactive

What do the screens show for `CC(C)CC(=O)N1CCN(S(=O)(=O)c2ccc3ccccc3c2)CC1`?
ABCG2 block: inactive; ABCB1 block: inactive; WT yeast gro inh: inactive; RAM inhibit: inactive; L major viab: inactive

Results for COc1cccc(NC(=O)c2cc(OC)c(OC)c(OC)c2Br)c1 ?
ABCG2 block: inactive; ABCB1 block: inactive; WT yeast gro inh: inactive; RAM inhibit: inactive; L major viab: inactive

How did Cc1cc(C)c2nc(-c3ccccn3)cc(C(=O)NCCc3ccc(S(N)(=O)=O)cc3)c2c1 do in these assays?
ABCG2 block: inactive; ABCB1 block: inactive; WT yeast gro inh: inactive; RAM inhibit: 10; L major viab: inactive

How did COc1cc(/C=N/Nc2nc(C)cc(C)n2)ccc1OC(=O)c1ccco1 do in these assays?
ABCG2 block: inactive; WT yeast gro inh: inactive; RAM inhibit: inactive; L major viab: 51

Results for OC(CN1CCN(Cc2ccc3c(c2)OCO3)CC1)c1c[nH]c2ccccc12 (centres undefined) ?
ABCG2 block: inactive; ABCB1 block: inactive; WT yeast gro inh: inactive; RAM inhibit: inactive; L major viab: 91.3

Results for Clc1ccccc1OCCN1CCC(Cc2ccccc2)CC1 ?
ABCG2 block: inactive; ABCB1 block: inactive; WT yeast gro inh: inactive; RAM inhibit: inactive; L major viab: 89.9

Results for Cc1c(N(C(=O)Nc2ccccc2)C2=NCC(C)S2)c(=O)n(-c2ccccc2)n1C (centres undefined) ?
ABCG2 block: inactive; ABCB1 block: inactive; WT yeast gro inh: 82; RAM inhibit: inactive; L major viab: inactive

What do the screens show for `CCN1C(=O)C2(C(C#N)=C(N)Oc3c2c(C)nn3-c2ccccc2)c2ccccc21` (centres undefined)?
ABCG2 block: inactive; ABCB1 block: inactive; RAM inhibit: inactive; L major viab: 85.5

Results for COc1ccc(C)cc1S(=O)(=O)N(C)CC(=O)Nc1ccc2c(c1)OCO2 ?
ABCG2 block: inactive; ABCB1 block: inactive; WT yeast gro inh: inactive; RAM inhibit: inactive; L major viab: inactive

Results for CCCN1CCC(NC(=S)Nc2cccc(Cl)c2Cl)CC1 ?
ABCG2 block: inactive; ABCB1 block: inactive; WT yeast gro inh: inactive; RAM inhibit: inactive; L major viab: 82

What do the screens show for `CC(=O)Nc1ccc(NC(=O)CCCc2c[nH]c3ccccc23)cc1`?
ABCG2 block: inactive; ABCB1 block: inactive; WT yeast gro inh: inactive; RAM inhibit: inactive; L major viab: inactive

How did CCOc1ccc2c(c1)OC(c1ccc(C)cc1)(C(F)(F)F)NC2=O (centres undefined) do in these assays?
ABCG2 block: inactive; ABCB1 block: inactive; WT yeast gro inh: 60.5; RAM inhibit: inactive; L major viab: 100.3

Results for O=C(N/N=C/c1c[nH]c2ccc(Br)cc12)c1ccncc1 ?
ABCG2 block: inactive; ABCB1 block: inactive; WT yeast gro inh: inactive; RAM inhibit: inactive; L major viab: inactive

Results for CC(=O)Nc1cc(S(=O)(=O)Nc2ccccc2C)c(C)cc1C ?
ABCG2 block: inactive; ABCB1 block: inactive; WT yeast gro inh: inactive; RAM inhibit: inactive; L major viab: inactive

Results for COc1ccc(/C=C/C(=O)Nc2cc(C(F)(F)F)ccc2Cl)cc1OC ?
ABCG2 block: inactive; ABCB1 block: inactive; WT yeast gro inh: inactive; RAM inhibit: inactive; L major viab: inactive

Screens (PubChem)
